The source of these data is article PMC2847577 (Molecular cell, 2009).

Where a chain is given by its changes, count along the chain named. Names and notes keep the numbering of the source. Like-named read-outs stand apart in the source and are kept apart here. No end group written: not given here.

In one data set the target is Puc^93-107 (Drosophila). The data set is described as follows: SPR. (In general: Surface plasmon resonance follows binding to a sensor surface in real time, without labels.)
Data set [1] deals with Puc^1-390 (Drosophila). In words: AUC.
In data set [2] the target is Puc^1-390 (Drosophila). The data set is described as follows: AUC. This is another data set of the same source.
Data set [3] has as its target SPOP^MATH (Homo sapiens, UniProt O43791). In words: Surface Plasmon Resonance. Format: binding. The note with it: Surface Plasmon Resonance (BIACORE), wildtype SPOP^MATH. Summed up: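 SPOP MATH domain expressed in E. coli BL21(DE3) GOLD as a GST fusion and purified by affinity, ion-exchange and gel-filtration chromatography. Binding of substrate-derived SPOP-binding-consensus peptides was measured by surface plasmon resonance on a BIACORE3000, and binding constants were reported.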

Data set [4] concerns the target SPOP^MATH (human, UniProt O43791 28-166). The data set is described as follows: crystal structure.
The data set “AUC” concerns the molecule itself. The data set is described as follows: AUC.
For a further data set, the target named is Cul3^NTD (UniProt Q13618 1-384). In words: AUC.
The data set “crystal structure” concerns the molecule itself. The data set is described as follows: crystal structure.

Cul3^NTD, sequence (Q13618 1-384): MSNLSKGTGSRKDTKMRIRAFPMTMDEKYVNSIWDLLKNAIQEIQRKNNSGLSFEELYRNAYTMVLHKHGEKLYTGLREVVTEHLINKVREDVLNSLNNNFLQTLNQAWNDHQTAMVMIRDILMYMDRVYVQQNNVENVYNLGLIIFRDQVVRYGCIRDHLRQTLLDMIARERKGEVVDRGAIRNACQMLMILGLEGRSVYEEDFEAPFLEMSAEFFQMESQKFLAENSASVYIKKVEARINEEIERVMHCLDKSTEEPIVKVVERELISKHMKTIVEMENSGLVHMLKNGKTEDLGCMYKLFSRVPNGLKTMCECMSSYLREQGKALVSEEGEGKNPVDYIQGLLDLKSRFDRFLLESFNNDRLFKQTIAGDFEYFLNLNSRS

Turning to “SPOP^MATH (from UniProt O43791 28-166) (domain or fragment)”, the Kd – broadly, the constant that tells how readily two partners part at equilibrium – with Puc^93-107 (Drosophila) was 4 µM.
On to “SPOP^MATH-BTB+ (from UniProt O43791 28-329) (domain or fragment)”, for which the stoichiometry N with Puc^1-390 (Drosophila) [1] and with Puc^1-390 (Drosophila) [2] was 2 SPOP per Puc in each case.
As for “Ac-LACDEVTSTTSSSTA (N-terminus assumed) [Puc^93-107]”, the “binding to SPOP^MATH (result in words)” value on SPOP^MATH [3] was “sufficient for binding”.
The same measure, in the same setting: with “MacroH2A^166-179: Synthetic peptide for the MacroH2A SPOP-binding region, residues 166-179 (KAASADSTTEGTPAD)” the entry was “sufficient for binding”.
Same read-out and setting: with DSTTEGTPADGFTVL [MacroH2A pep2] the entry was “negligible binding”.
Turning to KAASADSTTEGTPAD [MacroH2A_pep1], in the data set with SPOP^MATH [4], the binding result is reported as “binds”.
The same measure, in the same setting: with NTLFPDVSSSTH [Ci SBC2 peptide] the entry was “binds”.

B1: SPOP^MATH-BTB+ (domain or fragment, human, UniProt O43791 28-329, looked up)
chain: KVVKFSYMWTINNFSFCREEMGEVIKSSTFSSGANDKLKWCLRVNPKGLDEESKDYLSLYLLLVSCPKSEVRAKFKFSILNAKGEETKAMESQRAYRFVQGKDWGFKKFIRRDFLLDEANGLLPDDKLTLFCEVSVVQDSVNISGQNTMNMVKVPECRLADELGGLWENSRFTDCCLCVAGQEFQAHKAILAARSPVFSAMFEHEMEESKKNRVEINDVEPEVFKEMMCFIYTGKAPNLDKMADDLLAAADKYALERLKVMCEDALCSNLSVENAAEILILADLHSADQLKTQAVDFINYHA
Take B1: the binding result in the data set “AUC” was “binds”.

B2: SPOP^BTB (domain or fragment, human, UniProt O43791 173-297, looked up)
chain: QNTMNMVKVPECRLADELGGLWENSRFTDCCLCVAGQEFQAHKAILAARSPVFSAMFEHEMEESKKNRVEINDVEPEVFKEMMCFIYTGKAPNLDKMADDLLAAADKYALERLKVMCEDALCSNL
In the case of B2, in the data set with Cul3^NTD, the stoichiometry N (commonly the number of molecules, sites or subunits per partner or assembly) was 1 SPOP per Cul3 (2:2).

B3: SPOP^BTB+ (domain or fragment, human, UniProt O43791 172-329, looked up)
chain: GQNTMNMVKVPECRLADELGGLWENSRFTDCCLCVAGQEFQAHKAILAARSPVFSAMFEHEMEESKKNRVEINDVEPEVFKEMMCFIYTGKAPNLDKMADDLLAAADKYALERLKVMCEDALCSNLSVENAAEILILADLHSADQLKTQAVDFINYHA
For B3, the “stoichiometry N” value with Cul3^NTD was 1 SPOP per Cul3 (2:2). For the same molecule, the binding result in “crystal structure” is “binds”.

B4: SPOP^BTB+ L186D, L190D, L193D, I217K (domain or fragment, human, UniProt O43791 172-329, looked up)
chain: B3 chain with L15D, L19D, L22D, I46K
On to B4, for which the “stoichiometry N” value with Cul3^NTD is 1 SPOP per Cul3 (1:1).
On to DEVTSTTSSS [Puc SBC1_pep1], for which, in the data set with SPOP^MATH [4], the binding result is reported as “binds”.

B5: Gig^1-258 (domain or fragment, human, UniProt Q9H2C0 1-258, looked up)
chain: MAEGSAVSDPQHAARLLRALSSFREESRFCDAHLVLDGEEIPVQKNILAAASPYIRTKLNYNPPKDDGSTYKIELEGISVMVMREILDYIFSGQIRLNEDTIQDVVQAADLLLLTDLKTLCCEFLEGCIAAENCIGIRDFALHYCLHHVHYLATEYLETHFRDVSSTEEFLELSPQKLKEVISLEKLNVGNERYVFEAVIRWIAHDTEIRKVHMKDVMSALWVSGLDSSYLREQMLNEPLVREIVKECSNIPLSQPQQ
modifications: selenomethionines (structure phased by SAD)
With B5, the binding result in “crystal structure” was “binds”.
